From ChEMBL document CHEMBL5331142, “Novel 1,4-Dihydropyridines as Specific Binders and Activators of SIRT3 Impair Cell Viability and Clonogenicity and Downregulate Hypoxia-Induced Targets in Cancer Cells” (J Med Chem, 2023)
Active and inactive are the calls of the source. The calls are words filed in the database; no cut-off is given here.

Tests used:
[1] = target: T1, NAD-dependent protein deacetylase sirtuin-3, mitochondrial (Homo sapiens) (UniProt Q9NTG7); assay: Activation of N-terminal his-tagged human SIRT3 (114 to 380 residues) deacylation activity expressed in Escherichia coli at 10 uM using ACS2-acK642 as substrate in presence of NAD+ by NADH oxidation-coupled enzymatic assay; settings: filed as activator
T1 sequence (whole entry): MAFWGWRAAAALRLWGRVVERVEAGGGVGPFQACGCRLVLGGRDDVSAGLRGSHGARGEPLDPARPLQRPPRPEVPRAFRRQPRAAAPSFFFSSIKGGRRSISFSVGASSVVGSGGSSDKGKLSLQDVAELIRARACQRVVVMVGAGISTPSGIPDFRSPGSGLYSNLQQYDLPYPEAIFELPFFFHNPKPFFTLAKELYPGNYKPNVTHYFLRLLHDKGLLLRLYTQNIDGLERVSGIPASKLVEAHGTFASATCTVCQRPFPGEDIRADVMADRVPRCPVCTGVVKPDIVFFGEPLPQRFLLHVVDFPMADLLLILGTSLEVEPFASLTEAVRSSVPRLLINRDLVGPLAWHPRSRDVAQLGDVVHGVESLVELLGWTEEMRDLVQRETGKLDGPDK
Outline: (§1)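 Coupled PncA/GDH deacylation assay following NADPH oxidation to NADP+. 1.5 μM sirtuin, 50 μM substrate peptide, 100 μM NAD+, compound at 10 μM, 5% final DMSO. Isoform-specific physiological substrates: p53-acK381 (SIRT1), […] (SIRT2), ACS2-acK642 (SIRT3), CPS1-succK537 (SIRT5). Sirtuins expressed in E. coli, Ni-NTA purified, tag cleaved, then size-exclusion chromatography.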

[2] = target: T1, NAD-dependent protein deacetylase sirtuin-3, mitochondrial (Homo sapiens); assay: Activation of N-terminal his-tagged human SIRT3 (114 to 380 residues) deacylation activity expressed in Escherichia coli at 100 uM using ACS2-acK642 as substrate in presence of NAD+ by NADH oxidation-coupled enzymatic assay
Outline: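 Coupled PncA/GDH deacylation assay following NADPH oxidation to NADP+. 1.5 μM SIRT3 (E. coli-expressed, tag removed) with 50 μM ACS2-acK642 peptide and 100 μM NAD+, compound at 100 μM, 5% final DMSO.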

[3] = target: T2, NAD-dependent protein deacetylase sirtuin-3, mitochondrial (Homo sapiens, UniProt Q9NTG7); assay: Binding affinity to N-terminal his-tagged human SIRT3 (114 to 380 residues) assessed as dissociation constant by SPR analysis
T2 sequence (Q9NTG7 whole entry): T1 sequence (whole entry)
Outline: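 SPR with SIRT3 amine-coupled to the chip (sodium acetate pH 4.0; 1500–4000 RU). Analytes diluted to 200 μM in HBSP (20 mM Hepes, 150 mM NaCl, 0.005% P20; 2% DMSO), injected at 5, 10, 20, 40, 80 μM at 30 μL/min. Dissociation after 180 s. Reference chip lacked ligand. Apparent KD by Scatchard analysis. Run twice.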

[4] = target: T1, NAD-dependent protein deacetylase sirtuin-3, mitochondrial (Homo sapiens); assay: Activation of human SIRT3 overexpressing in human MDA-MB-231 cells assessed as increase in GDH activity at 50 uM incubated for 4 hrs by absorbance assay; assay type: cell-based
Outline: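 MDA-MB-231 cells exposed 4 h to 50 μM compound. 10^6 cells lysed in GDH assay buffer for 10 min on ice. Supernatant mixed with developer and glutamate, incubated 3 min at 37 °C, absorbance read at 450 nm with buffer blank subtracted. SIRT3-overexpressing MDA-MB-231 cells served as reference.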

[5] = system: CAL-62; assay: Anticancer activity against human CAL-62 cells assessed as reduction in cell viability at 50 uM incubated for 24 to 48 hrs under normoxia condition by trypan blue exclusion assay; assay type: functional, cell-based; settings: time 24-48 hrs, TDE = time-dependent effect
Outline: (§2)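 CAL-62 cells in RPMI 1640 with 10% FBS, treated with 50 μM compound (DMSO) for 24 and 48 h. Hypoxia induced with 200 μM CoCl2, kept in the medium during treatment. Viable cells counted by 0.4% trypan blue staining on a hemocytometer.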

[6] = system: CAL-62; assay: Anticancer activity against human CAL-62 cells assessed as reduction in cell viability at 50 uM incubated for 24 to 48 hrs under hypoxia condition by trypan blue exclusion assay; assay type: functional, cell-based; settings: time 24-48 hrs, TDE = time-dependent effect; outline: as §2
[7] = system: CAL-62; assay: Downregulation of CA-IX expression in human CAL-62 cells at 50 uM incubated for 48 hrs under hypoxia condition by Western blot analysis; assay type: functional, cell-based
Outline: (§3)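 CAL-62 or MDA-MB-231 cells made hypoxic with 200 μM CoCl2 for 24 h, then treated with 50 μM compound for 48 h with CoCl2 retained. Lysates (15 or 50 μg protein) immunoblotted for HIF-1α, EPAS-1 or CA-IX with ACTB, ECL detection. 3-TYP (1 μM) as control.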

[8] = system: CAL-62; assay: Downregulation of HIF1alpha expression in human CAL-62 cells at 1 uM incubated for 48 hrs under hypoxia condition by Western blot analysis; assay type: functional, cell-based
[9] = system: CAL-62; assay: Downregulation of EPAS-1 expression in human CAL-62 cells at 1 uM incubated for 48 hrs under hypoxia condition by Western blot analysis; assay type: functional, cell-based
[10] = system: CAL-62; assay: Downregulation of CA-IX expression in human CAL-62 cells at 1 uM incubated for 48 hrs under hypoxia condition by Western blot analysis; assay type: functional, cell-based
[11] = system: MDA-MB-231; assay: Downregulation of HIF1alpha expression in human MDA-MB-231 cells at 1 uM incubated for 48 hrs under hypoxia condition by Western blot analysis; assay type: functional, cell-based
[12] = system: MDA-MB-231; assay: Downregulation of EPAS-1 expression in human MDA-MB-231 cells at 1 uM incubated for 48 hrs under hypoxia condition by Western blot analysis; assay type: functional, cell-based
[13] = system: MDA-MB-231; assay: Downregulation of CA-IX expression in human MDA-MB-231 cells at 1 uM incubated for 48 hrs under hypoxia condition by Western blot analysis; assay type: functional, cell-based
[14] = target: T3, NAD-dependent protein deacetylase sirtuin-1 (Homo sapiens) (UniProt Q96EB6); assay: Activation of N-terminal his-tagged human SIRT1 expressed in Escherichia coli at 10 uM using p53-acK381 as substrate in presence of NAD+ by NADH oxidation-coupled enzymatic assay; outline: as §1
T3 sequence (whole entry): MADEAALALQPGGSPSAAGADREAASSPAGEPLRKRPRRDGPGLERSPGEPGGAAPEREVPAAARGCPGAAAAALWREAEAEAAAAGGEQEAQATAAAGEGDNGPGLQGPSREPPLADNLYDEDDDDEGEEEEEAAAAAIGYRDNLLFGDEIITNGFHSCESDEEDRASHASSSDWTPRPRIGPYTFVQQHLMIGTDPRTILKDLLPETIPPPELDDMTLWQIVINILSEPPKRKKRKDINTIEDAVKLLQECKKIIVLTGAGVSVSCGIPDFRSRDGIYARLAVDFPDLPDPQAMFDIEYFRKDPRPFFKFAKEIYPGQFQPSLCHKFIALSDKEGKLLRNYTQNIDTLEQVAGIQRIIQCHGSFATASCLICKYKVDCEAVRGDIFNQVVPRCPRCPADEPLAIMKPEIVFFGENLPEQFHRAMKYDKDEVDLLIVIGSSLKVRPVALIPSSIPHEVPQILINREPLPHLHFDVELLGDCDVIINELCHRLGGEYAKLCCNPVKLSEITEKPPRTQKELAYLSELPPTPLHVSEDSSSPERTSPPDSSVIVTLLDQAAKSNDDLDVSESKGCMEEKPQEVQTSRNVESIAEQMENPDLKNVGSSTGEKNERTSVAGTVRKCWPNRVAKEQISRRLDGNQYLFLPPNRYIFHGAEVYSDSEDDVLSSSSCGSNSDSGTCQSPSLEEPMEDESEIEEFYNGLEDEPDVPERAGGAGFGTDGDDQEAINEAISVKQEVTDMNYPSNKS

[15] = system: CAL-62; assay: Inhibition of clonogenicity in human CAL-62 cells at 50 uM incubated for 24 to 48 hrs under normoxia condition by crystal violet staining based assay; assay type: functional; settings: time 24-48 hrs
Outline: (§4)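 CAL-62 cells at 80–90% confluence treated with 50 μM compound for 24 or 48 h, in normoxia or with 200 μM CoCl2 (hypoxia). 500 cells replated per 100 mm dish and grown about 7 days. Colonies fixed in 4% formaldehyde, stained with 0.5% crystal violet, and counted.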

[16] = system: CAL-62; assay: Inhibition of clonogenicity in human CAL-62 cells at 50 uM incubated for 24 to 48 hrs under hypoxia condition by crystal violet staining based assay; assay type: functional; settings: time 24-48 hrs; outline: as §4
[17] = system: CAL-62; assay: Downregulation of HIF1alpha expression in human CAL-62 cells at 50 uM incubated for 48 hrs under hypoxia condition by Western blot analysis; assay type: functional, cell-based; outline: as §3
[18] = target: T4, NAD-dependent protein deacetylase sirtuin-2 (Homo sapiens) (UniProt Q8IXJ6); assay: Activation of N-terminal his-tagged human SIRT2 (43 to 356 residues) expressed in Escherichia coli at 10 uM using p53-acK381 as substrate in presence of NAD+ by NADH oxidation-coupled enzymatic assay
T4 sequence (whole entry): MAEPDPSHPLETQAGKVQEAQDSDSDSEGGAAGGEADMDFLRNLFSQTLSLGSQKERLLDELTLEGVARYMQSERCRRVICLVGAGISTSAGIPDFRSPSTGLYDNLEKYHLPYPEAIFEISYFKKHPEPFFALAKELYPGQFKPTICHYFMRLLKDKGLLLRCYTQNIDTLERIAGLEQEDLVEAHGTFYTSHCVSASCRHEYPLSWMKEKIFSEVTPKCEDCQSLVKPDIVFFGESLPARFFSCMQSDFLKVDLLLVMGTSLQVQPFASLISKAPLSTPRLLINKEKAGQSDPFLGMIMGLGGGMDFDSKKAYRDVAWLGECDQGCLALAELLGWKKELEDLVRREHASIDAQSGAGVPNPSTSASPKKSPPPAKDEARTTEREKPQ

[19] = target: NAD-dependent protein deacylase sirtuin-5, mitochondrial (Homo sapiens) (UniProt Q9NXA8); assay: Activation of N-terminal his-tagged human SIRT5 (34 to 302 residues) expressed in Escherichia coli at 10 uM using p53-acK381 as substrate in presence of NAD+ by NADH oxidation-coupled enzymatic assay
Chain of NAD-dependent protein deacylase sirtuin-5, mitochondrial (Homo sapiens) (Q9NXA8 37-310 limits assumed): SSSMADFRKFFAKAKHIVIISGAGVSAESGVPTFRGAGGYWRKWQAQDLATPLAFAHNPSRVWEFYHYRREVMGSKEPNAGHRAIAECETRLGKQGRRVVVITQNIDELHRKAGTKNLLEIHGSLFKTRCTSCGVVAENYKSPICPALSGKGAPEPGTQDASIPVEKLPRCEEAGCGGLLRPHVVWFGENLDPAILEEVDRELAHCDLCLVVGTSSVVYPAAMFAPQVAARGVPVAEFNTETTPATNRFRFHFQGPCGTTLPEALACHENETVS

| Compound | Activity [1] [%] | Activity ([2]; filed as activator) | also measured |
| --- | --- | --- | --- |
| CCOC(=O)C1=CN(C(=O)c2cccc(Br)c2)C=C(C(=O)OCC)C1c1ccccc1 | 120 | 214% |  |
| CCOC(=O)C1=CN(C(=O)c2ccc([N+](=O)[O-])cc2)C=C(C(=O)OCC)C1c1ccccc1 | 120 |  |  |
| CCOC(=O)C1=CN(C(=O)c2cccs2)C=C(C(=O)OCC)C1c1ccccc1 | 120 |  |  |
| CCOC(=O)C1=CN(C(=O)c2ccc(OC)cc2)C=C(C(=O)OCC)C1c1ccccc1 | 120 |  | Kd [3]: 72 µM; Activity [4]: inactive; Activity [5]: Tde; Activity [6]: Tde; Activity [7]: Active |
| CCOC(=O)C1=CN(C(=O)c2ccsc2)C=C(C(=O)OCC)C1c1ccccc1 | 120 |  | Activity [2]: inactive |
| CCOC(=O)C1=CN(C(=O)c2cc(OC)c(OC)c(OC)c2)C=C(C(=O)OCC)C1c1ccccc1 | 128 | 269% | Activity ([4]; filed as activator): 175% |
| CCOC(=O)C1=CN(C(=O)c2ccc(F)cc2)C=C(C(=O)OCC)C1c1ccccc1 | 120 | 142% |  |
| CCOC(=O)C1=CN(C(=O)c2cccc([N+](=O)[O-])c2)C=C(C(=O)OCC)C1c1ccccc1 | 120 |  |  |
| CCOC(=O)C1=CN(C(=O)c2ccc(Cl)cc2)C=C(C(=O)OCC)C1c1ccccc1 | 120 | 237% | Kd [3]: 74 µM |
| CCOC(=O)C1=CN(C(=O)c2ccco2)C=C(C(=O)OCC)C1c1ccccc1 | 120 |  |  |
| CCOC(=O)C1=CN(C(=O)c2ccc(Br)cc2)C=C(C(=O)OCC)C1c1ccccc1 | 120 | 184% |  |
| c1cncc(-c2cnn[nH]2)c1 |  |  | Activity [8]: inactive; Activity [9]: inactive; Activity [10]: inactive; Activity [11]: inactive; Activity [12]: inactive; Activity [13]: inactive |
| CCOC(=O)C1=CN(C(=O)c2cccc(Cl)c2)C=C(C(=O)OCC)C1c1ccccc1 | 120 | 204% |  |
| CCOC(=O)C1=CN(C(=O)c2ccc(C#N)cc2)C=C(C(=O)OCC)C1c1ccccc1 | 120 |  |  |
| CCOC(=O)C1=CN(C(=O)c2ccccc2)C=C(C(=O)OCC)C1c1ccccc1 | 157 | 188% |  |
| CCOC(=O)C1=CN(C(=O)Cc2ccccc2)C=C(C(=O)OCC)C1c1ccccc1 | 176 | Active |  |
| CCOC(=O)C1=CN(C(=O)c2cccc(OC)c2)C=C(C(=O)OCC)C1c1ccccc1 |  | 217% | Activity [14]: inactive; Kd [3]: 78 µM; Activity ([4]; filed as activator): Active; Activity [5]: Tde; Activity [6]: Tde; inhibition at 50 µM [15]: 53%; inhibition at 50 µM [16]: 53%; Activity [17]: Active; Activity [7]: Active; Activity [18]: inactive; Activity [19]: inactive |
| CCOC(=O)C1=CN(C(=O)C2CCCCC2)C=C(C(=O)OCC)C1c1ccccc1 | 120 | Active |  |
| CCOC(=O)C1=CN(C(=O)c2cccc(F)c2)C=C(C(=O)OCC)C1c1ccccc1 | 120 | 196% |  |
